The values that follow come from ChEMBL document CHEMBL2086369, “Design, synthesis, and pharmacological characterization of indol-3-ylacetamides, indol-3-yloxoacetamides, and indol-3-ylcarboxamides: potent and selective CB2 cannabinoid receptor inverse agonists” (J Med Chem, 2012).

For assay [1], the target named is Cannabinoid receptor 1 (Homo sapiens, UniProt P21554). The experiment in a line: biochemical. Format: cell-based, HEK293.
The species named for assay [2] is Homo sapiens. The experiment in a line: Selectivity index, ratio of Ki for human recombinant CB1 receptor to Ki for human recombinant CB2 receptor.
The target in assay [3] is T1, Cannabinoid receptor 2 (Homo sapiens, UniProt P34972). The experiment in a line: Displacement of [3H]CP-55,940 from human recombinant CB2 receptor transfected in HEK cells. Format: cell-based, HEK293. (In general: In a radioligand displacement assay an active substance lowers the binding of a labelled ligand.)
Assay [4] concerns Mus musculus. The experiment in a line: Antinociceptive activity in mouse assessed as reduction of formalin-induced nocifensive response at 1 to 3 mg/kg, ip administered 15 mins before formalin challenge measured for 0 to 7 mins. The format is functional, organism-based. Summed up:
(§1)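 Mice (n = 8−10 per group) got compound ip (1 or 3 mg/kg) or vehicle 15 min before formalin (1.25% in saline, 30 μL) into the dorsal hindpaw. Where used, COR167 (1 mg/kg, ip) was given 5 min before compound. Time spent licking plus elevating the paw was scored every 5 min over phase 1 (0−7 min) and phase 2 (15−60 min). Mean ± SEM; ANOVA with Dunnett's test.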

The test system of assay [5] is Mus musculus. The experiment in a line: Analgesic activity in mouse assessed as reduction of formalin-induced inflammatory pain at 1 mg/kg, ip administered 15 mins before formalin challenge measured for 15 to 60 mins in presence of CB2 agonist COR167. The format is functional, organism-based. Also on record: dose 1 mg/kg. Summed up:
as §1

Assay [6] deals with T1, Cannabinoid receptor 2. The experiment in a line: Inverse agonist activity at human CB2 receptor expressed in CHO cells assessed as increase of forskolin-induced cAMP level at 10 uM by scintillation counting. The format is functional, cell-based. The procedure, abridged: (§2)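 CHO cells expressing human CB2, trypsinized, 1 × 10⁶ cells per assay in HEPES-buffered saline with glucose, pH 7.4, 37 °C. Preincubated 10 min with 0.5 mM Ro 20-1724. Compound tested with 1 μM forskolin. Stopped with cold 6% TCA, ether-extracted, cAMP measured by [³H]cAMP competition binding to adrenal binding protein with scintillation counting. Given as % cAMP increase; means of ≥4 experiments in duplicate.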

Assay [7] deals with T1, Cannabinoid receptor 2. The experiment in a line: Inverse agonist activity at human CB2 receptor expressed in CHO cells assessed as increase of forskolin-induced cAMP level at 1 uM by scintillation counting. Format: functional, cell-based. Summed up:
as §2
Background: cAMP levels reflect the balance of adenylyl cyclase and phosphodiesterase activity.

The subject of assay [8] is Mus musculus. The experiment in a line: Analgesic activity in ip dosed mouse assessed as reduction of formalin-induced inflammatory pain administered 15 mins before formalin challenge measured for 15 to 60 mins. Format: functional, organism-based. The procedure, abridged:
as §1

The subject of assay [9] is Mus musculus. The experiment in a line: Antinociceptive activity in mouse assessed as reduction of formalin-induced nocifensive response at 1 mg/kg, ip administered 15 mins before formalin challenge measured for 0 to 7 mins in presence of CB2 agonist COR167. The format is functional, organism-based. The arrangement: dose 1 mg/kg. Summed up:
as §1

In assay [10] the target is T1, Cannabinoid receptor 2. The following applies: CHO, 1 uM.
The target in assay [11] is T1, Cannabinoid receptor 2. The following applies: CHO, 10 uM.

One may read the Ki as a measure of affinity in units of concentration, obtained from inhibition or displacement. For orientation: inhibition means the share of the control response that was lost under treatment. A lower inhibition goes with a weak effect.

Activity calls are given as the source filed them. No cut-off for these calls is given here.

T1 sequence (P34972 whole entry): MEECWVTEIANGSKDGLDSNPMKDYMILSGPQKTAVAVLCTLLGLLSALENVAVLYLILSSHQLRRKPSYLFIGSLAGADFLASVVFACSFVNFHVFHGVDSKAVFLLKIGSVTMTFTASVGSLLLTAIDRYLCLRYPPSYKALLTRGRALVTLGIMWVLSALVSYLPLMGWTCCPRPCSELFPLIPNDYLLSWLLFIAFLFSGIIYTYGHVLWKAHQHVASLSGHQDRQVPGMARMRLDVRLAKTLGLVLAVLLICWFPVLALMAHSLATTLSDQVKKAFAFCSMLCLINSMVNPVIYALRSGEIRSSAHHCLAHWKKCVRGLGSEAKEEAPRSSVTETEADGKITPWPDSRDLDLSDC
Cannabinoid receptor 1, sequence (P21554 whole entry): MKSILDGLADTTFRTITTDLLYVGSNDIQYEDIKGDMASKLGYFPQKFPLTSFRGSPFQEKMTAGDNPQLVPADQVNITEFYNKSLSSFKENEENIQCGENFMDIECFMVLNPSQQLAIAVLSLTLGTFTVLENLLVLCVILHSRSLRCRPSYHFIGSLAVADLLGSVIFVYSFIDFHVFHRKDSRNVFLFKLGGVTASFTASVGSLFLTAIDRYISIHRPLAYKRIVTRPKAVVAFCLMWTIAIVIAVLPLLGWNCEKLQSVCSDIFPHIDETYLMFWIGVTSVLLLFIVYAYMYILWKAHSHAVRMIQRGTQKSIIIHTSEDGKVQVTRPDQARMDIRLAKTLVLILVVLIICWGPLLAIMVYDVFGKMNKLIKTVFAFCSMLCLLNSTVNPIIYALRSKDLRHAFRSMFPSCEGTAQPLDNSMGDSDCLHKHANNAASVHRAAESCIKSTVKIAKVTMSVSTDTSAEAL

Consider `CCCCCn1cc(CC(=O)NC23CC4CC(CC(C4)C2)C3)c2cc(-c3ccco3)ccc21`, for which the Ki in [1] worked out at 1660 nM; in [3], 110 nM. Moreover, the Ratio Ki in [2] is 15.1.
For `CCCCCn1cc(CC(=O)NC23CC4CC(CC(C4)C2)C3)c2cc(Br)ccc21`, in that order: 5510 nM, 170 nM and 32.4.
Take `C=CCn1cc(CC(=O)NC2CCCCC2)c2cc(OCc3cccc(OC)c3)ccc21`: the Ki is above 10000 nM in [1] and 400 nM in assay [3]. In assay [2], the Ratio Ki is above 25.
For the compound `C=CCn1cc(C(=O)NC23CC4CC(CC(C4)C2)C3)c2cc(-c3ccccc3)ccc21`, the Ki in assay [1] came to 48.2 nM; in [3], 1.82 nM. The Ratio Ki in [2] turned out to be 26.5.
With `CCCCCn1cc(C(=O)C(=O)NC23CC4CC(CC(C4)C2)C3)c2cc(-c3ccco3)ccc21`, the Ki in assay [1] turned out to be 345 nM; in assay [3], 0.37 nM. In [4], the result was inactive. In addition, the result in assay [5] and in assay [9] was Active. In addition, the Activity in assay [6] is 163%; in assay [7], 138%; in assay [8], “Dose-dependent effect”. Besides, in assay [2], the Ratio Ki was 932.
For `CCCCn1cc(CC(=O)NC23CC4CC(CC(C4)C2)C3)c2cc(-c3ccccc3)ccc21`, the Ki is above 10000 nM in assay [1] and 20.5 nM in assay [3]. The Ratio Ki in assay [2] was above 487.
As for `CCCCCn1cc(C(=O)NC23CC4CC(CC(C4)C2)C3)c2cc(-c3cccs3)ccc21`, the Ki was 3620 nM in assay [1] and 6.37 nM in assay [3]. Besides, the Activity is 135% in assay [6] and 106% in [7]. Also, in assay [2], the Ratio Ki stood at 568.
Regarding `C=CCn1cc(C(=O)NC23CC4CC(CC(C4)C2)C3)c2cc(-c3ccc(O)cc3)ccc21`, the inhibition constant Ki in [1] was above 10000 nM; in [3] it was 22.2 nM. Also, the Activity came to 68% in [6] and 51% in assay [7]. The Ratio Ki in [2] is above 450.
Take `CCCCCn1cc(C(=O)C(=O)NC2CCCCC2)c2cc(-c3ccccc3)ccc21`: the figures for the Ki in [1] and in assay [3] were above 10000 nM and 11.2 nM, respectively. For the same compound, the Ratio Ki in assay [2] was above 892.
`CCCCCn1cc(C(=O)C(=O)NC23CC4CC(CC(C4)C2)C3)c2cc(-c3ccccc3)ccc21`: the Ki in assay [1] is above 10000 nM; in assay [3], 12.7 nM. Moreover, the values for the Activity in assay [6] and in [7] were 70% and 55%, respectively. Besides, in assay [2], the Ratio Ki was above 787.
For the compound `CCn1cc(CC(=O)NC23CC4CC(CC(C4)C2)C3)c2cc(-c3ccccc3)ccc21`, the values for the Ki in assay [1] and in assay [3] were 698 nM and 67 nM, respectively. Further, in assay [2], the Ratio Ki amounted to 10.4.
`C=CCn1cc(CC(=O)NC23CC4CC(CC(C4)C2)C3)c2cc(Br)ccc21`: the figures for the Ki in [1] and in [3] were above 10000 nM and 1090 nM, respectively. The Ratio Ki in assay [2] is above 9.
On to `CCCCCn1cc(C(=O)NC23CC4CC(CC(C4)C2)C3)c2ccc(-c3ccccc3)cc21`, for which the Ki in [1] was found to be 2.03 nM; in assay [3] it was 3.52 nM. The Ratio Ki in [2] was 0.6.
For `CCCCCn1cc(C(=O)NC23CC4CC(CC(C4)C2)C3)c2cc(-c3ccccc3)ccc21`, in that order: 1050 nM, 11.6 nM and 90.7.
For `C=CCn1cc(CC(=O)NC2CCCCCC2)c2cc(-c3ccco3)ccc21`, in that order: above 10000 nM, 377 nM and above 26.
With `C=CCn1cc(CC(=O)NC23CC4CC(CC(C4)C2)C3)c2cc(-c3ccccc3)ccc21`, the Ki in [1] was 530 nM; in assay [3] it was 50 nM. Besides, the Activity in assay [6] came to 88%; in assay [7], 67%. Further, the Ratio Ki in assay [2] came out at 10.6.
For the compound `C=CCn1cc(CC(=O)NC23CC4CC(CC(C4)C2)C3)c2cc(-c3ccco3)ccc21`, the Ki in assay [1] stood at 560 nM; in assay [3] it was 50 nM. The Ratio Ki in assay [2] was 11.2.
Regarding `Cn1cc(CC(=O)NC23CC4CC(CC(C4)C2)C3)c2cc(-c3ccccc3)ccc21`, the Ki came out at 488 nM in assay [1] and 98 nM in assay [3]. Moreover, in [2], the Ratio Ki turned out to be 5.
In the case of `C=CCCn1cc(CC(=O)NC23CC4CC(CC(C4)C2)C3)c2cc(-c3ccccc3)ccc21`, the Ki in assay [1] was 1830 nM; in assay [3], 17.8 nM. The Ratio Ki in assay [2] stood at 103.
On to `O=C(Cc1cn(Cc2ccccc2)c2ccc(-c3ccccc3)cc12)NC12CC3CC(CC(C3)C1)C2`, for which the Ki was above 10000 nM in assay [1] and 189 nM in assay [3]. Moreover, the Ratio Ki in assay [2] was above 52.
Regarding `CCCCCn1cc(C(=O)NC23CC4CC(CC(C4)C2)C3)c(=O)c2cc(-c3ccco3)ccc21`, the Ki in [1] is above 10000 nM.
Take `C=CCn1cc(C(=O)C(=O)NC23CC4CC(CC(C4)C2)C3)c2cc(-c3ccco3)ccc21`: the Ki in assay [1] was determined as 3620 nM; in assay [3], 10.3 nM. The Activity in assay [6] was 75%; in assay [7], 62%. Moreover, the Ratio Ki in assay [2] came to 351.
In the case of `C=CCn1cc(C(=O)NC23CC4CC(CC(C4)C2)C3)c2cc(-c3ccco3)ccc21`, the Ki in assay [1] is 2790 nM; in assay [3] it was 5.73 nM. For the same compound, the Ratio Ki in assay [2] was 488.
Turning to `CCCCCn1cc(C(=O)NC23CC4CC(CC(C4)C2)C3)c2cc(-c3ccco3)ccc21`, the figures for the Ki in assay [1] and in [3] were 342 nM and 2.48 nM, respectively. For the same compound, the result in assay [4], in assay [5] and in [9] was inactive. For the same compound, the Activity was 110% in assay [6], 93% in assay [7] and “Dose-dependent effect” in [8]. The Ratio Ki in assay [2] stood at 138.
Consider `CCCCCn1cc(CC(=O)NC23CC4CC(CC(C4)C2)C3)c2cc(-c3ccccc3)ccc21`, for which the Ki in assay [1] came out at 2380 nM; in assay [3], 70 nM. In addition, the Ratio Ki in [2] stood at 34.
As for `C=CCn1cc(C(=O)C(=O)NC23CC4CC(CC(C4)C2)C3)c2cc(-c3ccccc3)ccc21`, the results for the Ki in assay [1] and in [3] were 3920 nM and 25.4 nM, respectively. In addition, in assay [2], the Ratio Ki turned out to be 154.
For `O=C(Cc1c[nH]c2ccc(-c3ccccc3)cc12)NC12CC3CC(CC(C3)C1)C2`, in that order: above 10000 nM, 70.8 nM and above 141.
For `CCCn1cc(CC(=O)NC23CC4CC(CC(C4)C2)C3)c2cc(-c3ccccc3)ccc21`, in that order: 1510 nM, 11.8 nM and 128.
For `CCCC(C)(C)c1ccc2c(c1)OC(C)(C)[C@@H]1CC=C(C)C[C@@H]21`, the inhibition in assay [10] was 87%; in assay [11], 94%.
